Bioassay records deposited in PubChem BioAssay by several laboratories.
The sample as a whole holds a higher share of hits than the screen did.
CHOP inhibitor: CHOP inhibition in unfolded protein response | CHO-K1 CHOP-promoter luciferase, tunicamycin-induced, 15-18 h | inhibition, % at 10 µM | 220,000 tested, 3.8% active | AID 2732;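 active = compounds that reduced the stress-induced luciferase reporter signal by more than about 70% of percent inhibition, limit read from the data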
CHOP UPR activ: activators of apoptotic arm of unfolded protein response (CHOP). CHO-CHOP luciferase reporter, UPR activation, luminescence; percent of tunicamycin response over DMSO baseline. activation, % at 10 µM. 330,000 tested, 0.34% active. AID 449763;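 active = at 10 µM dose, activation of 40% or more, normalized to positive control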
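Test system: CHO-CHOP cells, stable luciferase reporter of PERK-eIF2a-CHOP signalling | Quantity: 500 CHO-CHOP cells per well | Buffer or medium: F12 plus 10% serum | Compound dosing: 10 µM single point, 0.5% DMSO | Schedule: 6 h compound treatment, 37 °C | Signal: Luciferase luminescence | Control set: Tunicamycin high control, DMSO low control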
XBP1 UPR activ: adaptive UPR (XBP1) activation; CHO-XBP1 luciferase reporter, IRE1-XBP1 UPR activation, luminescence; percent of tunicamycin response, DMSO as zero; activation, % at 20 µM; 330,000 tested, 0.33% active;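 active = versus positive control, 20 µM dose yields 30% or more activation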
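incubation = overnight seeding at 37 °C, 6 h compound treatment at 37 °C | assay system = CHO-XBP1 cells stably carrying IRE1-XBP1-driven luciferase reporter | input = 1000 cells per well | detection = luciferase luminescence | dosing = single point, 20 µM final compound, 1% DMSO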
PvdQ acylase: blocks Pseudomonas aeruginosa PvdQ acylase activity; purified PvdQ acylase, fluorescence plate reader; inhibition, % at 10 µM; 340,000 tested, 0.063% active; AID 488965; in the data active = inhibition above about 30%, passing the limit was not always enough
CHOP inh conf: confirmation of CHOP induction inhibitors; shares compounds with CHOP inhibitor; CHO-CHOP promoter luciferase reporter, tunicamycin-induced, luminescence; inhibition, % at 10 µM; 2,100 tested, 45% active; AID 504437;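 active = mean of three repeat readings of reporter signal inhibition above a set limit, cut at about 70% in these data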
Hits are given with their value; i = inactive; nt = not tested or not shown.

SMILES	CHOP inhibitor	CHOP UPR activ	XBP1 UPR activ	PvdQ acylase	CHOP inh conf
COCCNC(=O)/C(C#N)=C\c1ccc(CNC(=O)C(=O)Nc2ccc(C)c(C)c2)o1	i	i	i	i	nt
CC(C)c1ccc2c(c1)C1(NN=C(c3ccccc3)S1)C(=O)N2 (centres undefined)	105	i	i	i	106
Cc1ccc(NC(=O)c2cc3ccccc3oc2=O)cc1S(=O)(=O)N(C)C	102.3	i	i	i	110.5
CC1(C)c2ssc(=S)c2-c2ccccc2N1C(=O)c1ccco1	98	i	i	i	i
O=C(CN1CCCC1)N/N=C/c1ccc(-c2cccc(Cl)c2)o1	i	i	i	i	nt
S=C(Nc1ccccc1)Nc1cc(Cl)ccc1Oc1ccccc1	102	i	i	i	i
CC(CNC(=S)Nc1cc(F)cc(F)c1)CSc1ccc(Cl)cc1 (centres undefined)	96.5	i	i	i	86.3
CC1CCC(NC(=O)C2CCC(CNS(=O)(=O)c3ccccc3)CC2)CC1 (centres undefined)	nt	i	i	i	nt
CCOc1ccc(OCCn2c(S(=O)(=O)O)nc3c(N)ncnc32)cc1	nt	i	i	i	nt
Cc1ccc(O)c(NC(=O)c2noc3c2CCc2ccccc2-3)c1	107	i	i	i	i
OC1(c2ccc(Br)cc2)CCNCC1	101	i	i	i	i
CCOC(=O)C1=C(N)Oc2c(oc(CO)cc2=O)C1c1ccc(F)cc1 (centres undefined)	i	i	i	i	nt
CCOC(=O)c1c(C)[nH]c(N=Nc2ccccc2)c1C	i	i	i	i	nt
CCc1nc(NCC(C)C)c(C#N)c2c1COC(C)(C)C2	107.6	i	i	i	71.1
CCOC(=O)c1ccc(COC(=O)c2ccc3c(c2)-c2ccccc2C3=O)cc1	i	i	i	i	nt
CCN(CC(=O)Nc1ccc2c(c1)OCCO2)CC(=O)Nc1ccc(C)c([N+](=O)[O-])c1	nt	i	i	i	nt
CC(Sc1nnnn1-c1ccc(O)cc1)C(=O)NNC(=O)c1ccc(F)cc1 (centres undefined)	nt	i	i	i	nt
COC(=O)c1ccc(Oc2cc(C)nc(NCc3ccccc3)n2)cc1	i	i	i	i	nt
O=C(OCn1ncc(Cl)c(Cl)c1=O)c1ccc(F)cc1	107	i	i	nt	123
CC(C)NC(=O)NC(=O)CSc1nnc(COc2ccccc2F)n1C(C)C1CC2CCC1C2 (centres undefined)	106	i	i	i	i
O=[N+]([O-])c1cccc(/C=N/Nc2nc(NCc3ccccc3)nc(N3CCOCC3)n2)c1	104	i	i	i	i
O=C(N/N=C/c1cccc(O)c1)c1ccc(COc2ccc3c(c2)CCC3)o1	109	i	i	i	i
CC(C)c1ccc(NC2CCCN(C(=O)CCN3CCCCO3)C2)cc1 (centres undefined)	nt	i	i	i	nt
Cc1ccc(C(=O)Nc2nc3ccccc3c(=O)s2)cc1	102	i	i	i	i
S=C(Nc1cc(Cl)ccc1Oc1ccccc1)N1CCN(c2ccccn2)CC1	nt	nt	nt	i	nt
SMILES	CHOP inhibitor	CHOP UPR activ	XBP1 UPR activ	PvdQ acylase	CHOP inh conf
S=C(Nc1ccccc1Cl)Nc1ccc(Cl)cc1Cl	i	i	i	i	nt
CC1=C(C(=O)Nc2ccc(C)cc2C)C(c2cccc(Cl)c2)n2nc(C(=O)OC(C)C)nc2N1 (centres undefined)	106	i	i	i	118
CCN1CCN(CCCNC(=O)CNC(=O)c2nn(-c3ccc(OC)cc3OC)c(=O)c3ccccc23)CC1	nt	i	i	i	nt
Cc1cc2c(cc1C)N[C@]1(C[C@H]3CCCC(=O)N4CC[C@@H](C1)[C@@H]34)C(=NC(C)(C)CC(C)(C)C)N2	nt	nt	nt	i	nt
C=CCn1c(=NC(=O)c2cc(Cl)sc2Cl)sc2cc(S(N)(=O)=O)ccc21	i	i	i	i	nt
COC(=O)CCS(=O)(=O)c1nc(-c2ccccc2)cc(C(F)(F)F)n1	106.4	i	i	i	i
Cc1cccc(Nc2nc(N)c([N+](=O)[O-])c(N3CC(C)OC(C)C3)n2)c1 (centres undefined)	nt	i	i	i	nt
COc1cc2c(cc1NC(=S)NC(=O)c1c(OC)cccc1OC)oc1ccccc12	i	i	i	i	nt
COc1ccc(NC(=S)NCCCN2CCN(C3CCCCC3)CC2)cc1	i	i	i	i	nt
O=C(C1CCN(S(=O)(=O)c2ccccc2F)CC1)N1CCCC1	nt	i	i	i	nt
CCCCC(CC)C(=O)Oc1ccc(O)c(C(C)(C)C)c1 (centres undefined)	104	i	i	i	117
O=C(Nc1ccccc1NC(=O)NC1CCCCC1)NC1CCCCC1	103.6	i	i	i	114.1
COc1cccc(NC(=O)c2ccc(NC(=O)C(C)(C)C)cc2)c1	i	i	i	i	nt
CC(=O)Nc1ccc(C(=O)N/N=C/c2cc(Br)cc(Br)c2O)cc1	105	i	i	i	i
N#CC(c1ccccc1)c1ccc(C(=O)c2ccc(F)cc2)cc1 (centres undefined)	i	i	i	i	nt
COc1cc(OC)c(/C=N/NC(=O)c2ccc(NC(C)=O)cc2)cc1Br	104	i	i	i	i
CCOc1cc(C)c(-c2onc(C(F)(F)F)c2-c2csc(C)n2)c(O)c1	105	i	i	i	72
CCCn1c(/N=C/c2c[nH]c3ccccc23)nc2ccccc21	105	i	i	i	i
CN1CCN(c2cc(=O)n(C3CCCCC3)c(=O)[nH]2)CC1	i	i	i	i	nt
NC(=O)CC(NC(=O)Cc1ccc(Br)cc1)c1ccc(NCCc2cccc(F)c2)c([N+](=O)[O-])c1 (centres undefined)	i	i	i	i	nt
COc1ccc(NC(=O)c2cc(-c3cc(C)cc(C)c3O)n[nH]2)cc1Cl	104	i	i	i	102
COc1ccc(C2(O)CC3CCC(C2)N3c2nc(C)cc(C)c2C#N)cc1 (centres undefined)	101.2	i	i	i	i
COc1ccc(Cl)cc1NC(=O)c1cc(-c2cc(C)ccc2O)n[nH]1	100	i	i	i	i
O=C(Nc1ccccc1C(=O)NCCc1ccccc1)c1cnccn1	nt	i	i	i	nt
CCOC(=O)C1CCCN(C(=O)C2CCN(S(=O)(=O)c3ccc4ccccc4c3)CC2)C1 (centres undefined)	nt	i	i	i	nt
SMILES	CHOP inhibitor	CHOP UPR activ	XBP1 UPR activ	PvdQ acylase	CHOP inh conf
O=C1c2cccc3cccc(c23)C(=O)N1Nc1ccccc1	i	i	i	i	nt
COc1ccc(CN2CCn3ncc(C(=O)Nc4cc(C)cc(C)c4)c3C2=O)cc1	i	i	i	i	nt
CSc1ccc(/C=N/S(=O)(=O)c2ccccc2)cc1	nt	i	i	i	nt
Cc1cccc(Nc2nc(N)c([N+](=O)[O-])c(N3CC(C)CC(C)C3)n2)c1 (centres undefined)	103	i	i	i	118
CCC(CC)c1nnc(NC(=O)c2c(C)nn(Cc3ccccc3Cl)c2C)s1	105	i	i	i	90
CC(C)c1ccc(N=Cc2c(O)c3ccccc3oc2=O)cc1	nt	i	i	i	nt
